Screening data (PubChem BioAssay)
OX1R antag-1 – OX1R (HCRTR1) antagonists, primary screen, fluorescence, CHO/OX1R cells, Fluo-8 calcium, orexin A; Fluo-8 calcium fluorescence; Orexin/Hypocretin receptor type 1 (Homo sapiens), O43613; actives 0.43% (n = 330,000); inhibition, % at 5 µM;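 active = inhibition above its plate's threshold, mean inhibition of all tested compounds on the plate plus 3 SD, cut at about 37% in these data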
Target sequence (O43613 whole entry, looked up): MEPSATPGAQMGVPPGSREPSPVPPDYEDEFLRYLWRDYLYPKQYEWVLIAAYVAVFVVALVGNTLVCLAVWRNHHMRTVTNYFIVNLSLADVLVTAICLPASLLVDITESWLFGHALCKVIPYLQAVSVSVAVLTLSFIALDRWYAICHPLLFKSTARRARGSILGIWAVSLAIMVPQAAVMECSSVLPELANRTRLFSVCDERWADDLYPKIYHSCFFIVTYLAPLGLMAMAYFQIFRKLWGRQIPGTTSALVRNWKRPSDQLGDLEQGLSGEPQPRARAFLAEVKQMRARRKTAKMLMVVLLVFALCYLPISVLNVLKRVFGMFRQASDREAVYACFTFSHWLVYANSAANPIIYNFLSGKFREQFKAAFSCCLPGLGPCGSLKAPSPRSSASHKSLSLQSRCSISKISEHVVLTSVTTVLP
PGE2 EP2 inh – human EP2 receptor antagonists, primary screen, TR-FRET cAMP, C6 glioma cells; Prostaglandin E2 receptor EP2 subtype (Homo sapiens), P43116; C6 glioma cells expressing human EP2; cells stimulated with saturating PGE2; inhibition, % at 25 µM; actives 0.52% (n = 260,000); AID 1422, 2008;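 active = percent inhibition above 40 after rounding to a whole number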;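 note: rat C6 glioma host cells with rolipram phosphodiesterase inhibitor present; the protocol text gives 20 µM as final concentration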
CHO parental Ca – ATP-evoked calcium signal inhibitors, parental CHO, primary screen, counter-screen for OX1R antagonist project, cell-based, fluorescence, Fluo-8 calcium dye. AID 463079, 2010. actives 0.63% (n = 330,000). inhibition, % at 5.6 µM. parental CHO-K1, ATP-induced calcium, Fluo-8 fluorescence;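 active = inhibition above that plate's mean sample inhibition plus 3 SD, cut at about 26% in these data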
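Assay system: parental CHO cells; Read-out basis: percent inhibition of ATP-evoked calcium rise, normalized to controls; Benchmarks: ATP and no-ATP DMSO wells; Compound dosing: single nominal dose of 5.6 µM per compound; Signal: Fluo-8 calcium dye fluorescence; Also added: ATP as calcium-mobilizing challenge; Repeats: singlicate.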
EP2 mod – EP2 receptor modulators, cAMP readout, primary screen, cell-based, HTRF cAMP, PGE2 stimulation; Prostaglandin E2 receptor EP2 subtype (Homo sapiens), P43116; EP2-expressing cells, cAMP HTRF FRET, PGE2 co-stimulation; induction, % at 25 µM; actives 0.83% (n = 260,000); AID 940, 2007;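 active = compounds whose cAMP rise, as percent of the full-agonist control response, exceeds 60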;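 note: rat C6 glioma line stably carrying human EP2 under a CMV promoter; the protocol text gives 20 µM as final concentration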
OX1R antag-2 – antagonists of human orexin 1 receptor (OX1R). inhibition, % at 6.6 µM. actives 1.8% (n = 330,000). OX1R-expressing cells, FRET antagonist read-out. AID 485270, 2010. Orexin/Hypocretin receptor type 1 (Homo sapiens), O43613; in the data active = inhibition mostly above about 38%, no sharp cut-off; inactive = mostly below about 40%
GPR7 antag – GPR7 receptor antagonists, primary screen, cell-based, fluorescence, single concentration; actives 1.1% (n = 290,000); Neuropeptides B/W receptor type 1 (Homo sapiens), P48145; GPR7-expressing cells, fluorescence antagonist assay; inhibition, % at 4.4 µM; in the data active = inhibition above about 16%, passing the limit was not always enough;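 note: cells stimulated with the agonist NPW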
EP2 cAMP induct – cAMP induction in EP2, EP4, beta2-AR and parental cells, confirmation, counter-screen for EP2 modulator project, cell-based, five parallel assays, C6 glioma, HEK293; shares compounds with EP2 mod; cAMP HTRF induction; plus low (about EC15) PGE2 agonist; calls only at 20 µM (by protocol); actives 47% (n = 1,300);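 active = cAMP induction above 50% in the main assay while under 30% in all four parallel counter assays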;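 note: rat C6 glioma cells stably expressing human EP2 receptor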
A number is an active result; n = inactive; x = no result given; + = active, no number; ! = repeats disagree. An excerpt weighted towards active compounds, which were near 3.7% of everything screened.

SMILES	OX1R antag-1	PGE2 EP2 inh	CHO parental Ca	EP2 mod	OX1R antag-2	GPR7 antag	EP2 cAMP induct
NCCNCCNCCN	n	n	n	n	n	n	x
Cc1ccccc1-n1nnnc1SCC(C)C	n	n	n	n	n	n	x
O=C(O)c1ccc(CNCc2cccc(Cl)c2Cl)cc1	n	n	n	68	n	n	n
Cc1ccc(Nc2ncnc3c2oc2ccccc23)cc1	n	x	n	n	n	n	x
CCn1nnnc1SCC(=O)Nc1cccc(C)n1	n	n	n	70	n	n	n
CCOc1cc(/C=N/NC(N)=O)ccc1OC(=O)c1ccc(C)cc1	n	x	n	66	n	n	n
O=c1[nH]c(-c2ccc(Cl)cc2)nc(=S)[nH]1	n	n	n	n	n	n	x
Cc1noc(C)c1COc1ccc(CC(=O)NCCc2ccccn2)cc1	n	x	n	x	n	n	x
COCC(=O)Nc1sc2c(c1C(=O)OC)CCC(C)C2 (stereo unspecified)	n	n	n	70!	n	n	n
Cc1ccc2c(c1)N(S(=O)(=O)c1ccc(F)cc1)C(C(C)(C)C)CO2 (stereo unspecified)	n	n	n	77	n	n	+
c1cncc(-c2nc(N3CCCCCC3)c3ccccc3n2)c1	n	x	n	74.1	n	n	+
S=C(NCCCN1CCOCC1)N1CCN(c2nc(-c3ccc(Cl)cc3)cs2)CC1	n	n	n	n	n	n	x
COc1ccccc1N(C)S(=O)(=O)c1ccc(C(=O)NCCc2ccc(F)cc2)cc1	n	x	n	x	n	n	x
O=c1c2ccccc2c(-c2ccccc2)nn1Cc1c(Cl)cccc1Cl	n	n	n	85	n	n	+
COc1ccc(-c2cc(-c3n[nH]c(=S)n3-c3cccc4ccccc34)[nH]n2)cc1	n	n	n	67	n	n	n
O=[N+]([O-])c1ccc(NCc2ccccn2)nc1	n	n	n	n	n	n	x
CCOC(=O)c1[nH]c2ccc(OC)cc2c1NS(=O)(=O)c1ccc(Cl)s1	n	n	n	95.6	n	n	+
O=c1cccc2c1c1cc[nH]c3ccc(=O)n2c31	n	x	n	x	n	x	x
Cc1ccc(NC(=O)CCC(=O)c2cccs2)c(Br)c1	n	x	n	x	n	n	x
Cc1ccc(N=N/C(=C\O)C(=O)c2ccc(Cl)cc2)cc1	n	n	n	89	n	n	+
CCCCOc1ccccc1NC(=O)c1scc2c1OCCO2	x	n	x	87	x	n	+
COc1ccccc1/C=C(/C(=O)OCC(=O)Nc1ccccc1C(C)C)c1ccccc1	n	n	n	68	n	n	+
CCOc1ccccc1Nc1nnc(SCC(=O)NC(Cc2c[nH]c3ccccc23)C(=O)O)s1 (stereo unspecified)	n	n	n	n	n	n	x
COC(=O)C1=C(C(=O)OC)[C@@H]2N(C)c3ccc(OC)cc3[C@@]23C[C@@H](C(=O)OC)N(C(=O)CC(C)C)C3=N1	n	n	n	x	n	x	x
O=C(N1CCOCC1)N1CCN(c2ccc(Cl)c(Cl)c2)CC1	x	n	x	n	x	x	x
SMILES	OX1R antag-1	PGE2 EP2 inh	CHO parental Ca	EP2 mod	OX1R antag-2	GPR7 antag	EP2 cAMP induct
Cn1c(CNc2ccc(F)cc2)nnc1SCC(=O)NNC(=O)Cc1ccccc1	n	n	n	n	n	n	n
COc1ccc(-n2c(COc3cccc(C)c3)nnc2SCC(=O)O)cc1	n	n	n	n	n	n	x
CC(=O)c1cccc(-c2ccc3c(=O)[nH]c(Nc4ccccc4)cc3c2)c1	n	n	n	x	n	x	x
CCNc1nc(NCC)nc(SCCOc2ccc(C)cc2)n1	n	n	n	82	n	n	+
CCCCn1c(SCC(=O)N(CC)C2CCS(=O)(=O)C2)nnc1C(CC)N(C)C (stereo unspecified)	n	n	n	n	n	n	x
CCCOP(=O)(OCCC)C(Nc1cccc(C(F)(F)F)c1)c1ccc(C)cc1 (stereo unspecified)	n	n	n	68	n	n	n
Cc1ccc(OCC(=O)NNC(=O)C2CCN(c3ncccn3)CC2)cc1	n	n	n	65!	n	n	n
C=CCn1c(=O)c2c(nc(-c3ccc(S(=O)(=O)O)cc3)n2C)n(C)c1=O	n	n	n	66	n	x	n
Fc1ccc(Nc2ncnc3ccccc23)cc1	n	x	n	x	n	n	x
O=C(OCC(=O)N1N=C(c2ccc(Cl)cc2)CC1c1ccco1)c1ccco1 (stereo unspecified)	n	n	n	69	n	n	n
C=C(C)Cn1c(C)cc(C)c(S(=O)(=O)c2ccc(C)cc2)c1=O	n	n	n	87	n	n	+
Cn1c(=O)[nH]c(=O)c2c1nc(SCCO)n2Cc1ccccc1Cl	n	n	n	n	n	n	x
O=C(Nc1ccc2c(c1)OCCO2)C1CCN(C(=O)c2ccc([N+](=O)[O-])cc2)CC1	n	n	n	n	n	n	x
CCCN(CCC)C(C)C(=O)NCC1(c2ccccc2)CCCC1 (stereo unspecified)	n	n	n	74	n	n	+
Cc1ccc(-c2c(C(=O)N/N=C/c3cccc(Cl)c3)nnn2-c2nonc2N)cc1	n	x	n	x	n	n	x
O=C(Nc1ccccc1N1CCOCC1)c1ccc2ccccc2n1	n	n	n	70	n	n	+
O=[N+]([O-])c1ccc2c(c1)nc1n2CCSC1	n	n	n	n	n	n	x
COc1ccc(NC(=O)C2CCCCN2CCc2ccccc2)cc1OC (stereo unspecified)	x	n	x	n	x	x	x
CCOC(=O)c1c(NC(=O)c2cccs2)sc2c1CCCC2	n	n	n	n	n	n	n
CN(C)/C=C1\C(=O)ON=C1c1ccccc1	n	n	n	n	n	n	x
Cc1nc2c(c(C)nn2-c2ccccc2)c(C)c1Cl	n	n	n	77	n	n	n
CC1(C)Cc2nc3nc(SCC(=O)Nc4ccccc4)nc(N)c3cc2CO1	n	n	n	71	n	n	+
O=C(NCc1ccco1)C(c1cccs1)N(C(=O)Cc1cccs1)c1ccccc1 (stereo unspecified)	n	n	n	83	n	n	n
Cc1cc(C(=O)NCc2ccccc2Cl)c2ccccc2n1	n	x	n	x	n	n	x
CC(=O)c1cccc(CN2CCN(Cc3ccc(F)cc3)C(CCO)C2)c1 (stereo unspecified)	n	n	n	n	n	n	x
COC(=O)c1c(NC(=S)NC(=O)c2ccco2)sc2c1CCCC2	n	n	n	n	n	n	x
